Published values gathered from unrelated publications.
Lines come from different studies, so protocols differ.
ABL1 phosphorylated: Tyrosine-protein kinase ABL1, phosphorylated (ABL1, Homo sapiens, UniProt P00519)
ABL1 Q252H: Tyrosine-protein kinase ABL1 (ABL1, Homo sapiens, UniProt P00519, Q252H)
ABL1 M351T: Tyrosine-protein kinase ABL1 (ABL1, Homo sapiens, UniProt P00519, M351T)
ABL1 Y253F phosphorylated: Tyrosine-protein kinase ABL1, phosphorylated (ABL1, Homo sapiens, UniProt P00519, Y253F)
ABL1 Q252H phosphorylated: Tyrosine-protein kinase ABL1, phosphorylated (ABL1, Homo sapiens, UniProt P00519, Q252H)
ABL1 non-phosphorylated: Tyrosine-protein kinase ABL1, non-phosphorylated (ABL1, Homo sapiens, UniProt P00519)
ABL1 F317I phosphorylated: Tyrosine-protein kinase ABL1, phosphorylated (ABL1, Homo sapiens, UniProt P00519, F317I)
ABL1 T315I non-phosphorylated: Tyrosine-protein kinase ABL1, non-phosphorylated (ABL1, Homo sapiens, UniProt P00519, T315I)
ABL1 T315I phosphorylated: Tyrosine-protein kinase ABL1, phosphorylated (ABL1, Homo sapiens, UniProt P00519, T315I)
ABL1 E255K phosphorylated: Tyrosine-protein kinase ABL1, phosphorylated (ABL1, Homo sapiens, UniProt P00519, E255K)
ABL1 Q252H non-phosphorylated: Tyrosine-protein kinase ABL1, non-phosphorylated (ABL1, Homo sapiens, UniProt P00519, Q252H)

SMILES	target	effect on	method	tested at	remaining binding
C[C@@H]1CN(c2cc(-c3n[nH]c4ccc(OC5(C)CC5)cc34)ncn2)C[C@H](C)O1	ABL1 phosphorylated	cell-free assay	competition with immobilised ligand	0.1 µM	67%
C[C@@H](c1ccc(-n2cnc3c(N)ncnc32)cc1)N1CCc2nn(C)c(Cc3ccccc3)c2C1=O	ABL1 phosphorylated	binding	competition with immobilised ligand	0.1 µM	90%
CN(C)c1nccc(-c2cnc3ncccn23)n1	ABL1 Q252H	binding	–	1 µM	72%
Nc1ncc2c(n1)-c1c([nH]c3ccc(C#CC4CC4)cc13)CCCC2	ABL1 phosphorylated	binding	competition with immobilised ligand	1 µM	100%
O=C(c1ccc(Nc2nccc(-c3cc4ccccc4s3)n2)cc1)N1CCC(N2CCCC2)CC1	Tyrosine-protein kinase ABL1, non-phosphorylated (ABL1, Homo sapiens, UniProt P00519, H396P)	binding	competition with immobilised ligand	1 µM	3.1%
CN1CCN(c2ccc(Nc3nccc(-c4ccccc4)n3)cc2C(F)(F)F)CC1	ABL1 M351T	binding	–	10 µM	15%
CCN1CCN(Cc2ccc(C(=O)Nc3ccc(C)c(Oc4ccc5c(c4)CC(=O)N5)c3)cc2C(F)(F)F)CC1	ABL1 Y253F phosphorylated	binding	competition with immobilised ligand	1 µM	38%
Cc1cnn2ncc(-c3ccnc(N(C)C)n3)c2c1	ABL1 Q252H	binding	–	1 µM	100%
CC(=O)N1CCC(c2ccc(C(=O)NC(=N)N)cc2C(F)(F)F)CC1	ABL1 Q252H phosphorylated	cell-free assay	competition with immobilised ligand	1 µM	100%
O=C(NCCCN1CCOCC1)c1ccc(Nc2ncc(Cl)c(-c3ccc(Cl)s3)n2)cc1	ABL1 non-phosphorylated	binding	competition with immobilised ligand	1 µM	26%
CN(c1ccnc(CNc2nc(Nc3ccc4c(c3)CC(=O)N4)ncc2C(F)(F)F)n1)S(C)(=O)=O	ABL1 F317I phosphorylated	binding	–	1 µM	79%
O=C(NCCCN1CCOCC1)c1ccc(Nc2nccc(-c3cc4ccccc4s3)n2)cc1	ABL1 phosphorylated	binding	competition with immobilised ligand	1 µM	37%
CO[C@@H](C)c1c(Nc2ccc([C@H](N(C)C(=O)C3CCS(=O)(=O)CC3)C(F)(F)F)cc2)cnc2cc(Cl)nn12	Tyrosine-protein kinase ABL1, non-phosphorylated (ABL1, Homo sapiens, UniProt P00519, F317I)	binding	competition with immobilised ligand	1 µM	100%
O=C(c1ccc(Nc2ncc(Cl)c(-c3cc4ccccc4s3)n2)cc1)N1CCC(N2CCCC2)CC1	ABL1 T315I non-phosphorylated	binding	competition with immobilised ligand	1 µM	0.9%
COc1ncc2cc3ccccc3nc2c1C#N	ABL1 Y253F phosphorylated	cell-free assay	competition with immobilised ligand	5 µM	92%
Cc1noc([C@H]2C[C@@H](c3ccc(C(F)(F)F)cc3)CN(C(=O)N3CCS(=O)(=O)C3)C2)n1	ABL1 T315I non-phosphorylated	cell-free assay	competition with immobilised ligand	1 µM	100%
O=C(c1ccc(Nc2ncc(Cl)c(-c3ccc(Cl)s3)n2)cc1)N1CCC(N2CCCC2)CC1	ABL1 T315I phosphorylated	binding	competition with immobilised ligand	1 µM	1.1%
O=C(NCC1CCOCC1)c1n[nH]cc1NC(=O)c1c(F)cccc1F	ABL1 E255K phosphorylated	binding	competition with immobilised ligand	1 µM	88%

SMILES	target	effect on	method	tested at	remaining binding
O=C(NS(=O)(=O)c1ccc(NCC2CCOCC2)c([N+](=O)[O-])c1)c1ccc(N2CCN(Cc3ccc(C(F)(F)F)cc3-c3ccc(Cl)cc3)CC2)cc1Oc1cnc2[nH]ccc2c1	Tyrosine-protein kinase ABL1, phosphorylated (ABL1, Homo sapiens, UniProt P00519, M351T)	cell-free assay	competition with immobilised ligand	1 µM	100%
c1cnn2ncc(-c3ccnc(N4CCC45COC5)n3)c2c1	Tyrosine-protein kinase ABL1 (ABL1, Homo sapiens, UniProt P00519, E255K)	binding	–	1 µM	63%
c1cncc(-c2cccc(Nc3nccc(NC4CCCCC4)n3)c2)c1	ABL1 Q252H phosphorylated	binding	competition with immobilised ligand	10 µM	24%
CN(c1nccc(-c2cnn3ncccc23)n1)C1CC1	Tyrosine-protein kinase ABL1 (ABL1, Homo sapiens, UniProt P00519, F317I)	binding	–	1 µM	100%
CC(C)(C)c1ccc(-c2nc(CBr)nn2-c2cccc(O)c2)cc1	ABL1 non-phosphorylated	cell-free assay	competition with immobilised ligand	10 µM	82%
C=CC(=O)N1CCC(C(=O)NCC(=O)N2CCN(c3nc(-c4cnc(N)nc4C(F)F)nc(N4CCOCC4)n3)CC2)CC1	ABL1 Q252H non-phosphorylated	binding	competition with immobilised ligand	1 µM	94%
COc1cnc(Nc2cccc(S(N)(=O)=O)c2)nc1N1CCN(c2ccccc2)CC1	ABL1 Q252H non-phosphorylated	binding	competition with immobilised ligand	1 µM	78%
C[C@H](c1ccc(F)cc1)N(Cc1cccc(C(=O)O)c1)C(=O)c1cnc2ccccc2c1	ABL1 T315I phosphorylated	cell-free assay	competition with immobilised ligand	1 µM	75%
O=C(Nc1c[nH]nc1C(=O)NC1CCNCC1)c1cc(F)cc(F)c1	Tyrosine-protein kinase ABL1, non-phosphorylated (ABL1, Homo sapiens, UniProt P00519, F317L)	binding	competition with immobilised ligand	1 µM	100%
C[C@@H]1CCN(c2nccc(-c3cnn4ncccc34)n2)C1	Tyrosine-protein kinase ABL1 (ABL1, Homo sapiens, UniProt P00519, H396P)	binding	–	1 µM	79%
CNC(=O)[C@@H]1CC[C@@H](n2c(-c3ccc4cnccc4c3)nc3ccc(C(=O)NCc4cccc(C(N)=O)c4)cc32)C1	ABL1 Q252H phosphorylated	binding	competition with immobilised ligand	1 µM	100%
N[C@H]1CCN(c2nccc(-c3cnn4ncccc34)n2)C1	Tyrosine-protein kinase ABL1 (ABL1, Homo sapiens, UniProt P00519, Y253F)	binding	–	1 µM	53%
O=C(O)[C@H]1[C@H](Cn2nnc3ccccc3c2=O)CC[C@@H]1C(=O)c1ccc(OCCC2CCOCC2)cc1	ABL1 F317I phosphorylated	binding	–	1 µM	100%
Cc1cnc(Nc2ccc(C(=O)N3CCC(N4CCCC4)CC3)cc2)nc1-c1cc2ccccc2s1	ABL1 Y253F phosphorylated	binding	competition with immobilised ligand	1 µM	0.6%
F[C@@H]1CCN(c2nccc(-c3cnn4ncccc34)n2)C1	ABL1 M351T	binding	–	1 µM	100%
COc1cnc(Nc2cccc(S(N)(=O)=O)c2)nc1N1CCN(c2ccccc2)C(=O)C1	ABL1 Q252H non-phosphorylated	binding	competition with immobilised ligand	1 µM	95%
COC(=O)Nc1nc2ccc(C(=O)c3ccccc3)cc2[nH]1	ABL1 E255K phosphorylated	cell-free assay	competition with immobilised ligand	10 µM	2.2%
